Reference: ChEMBL document CHEMBL1125098, “Lipophilic 1,3-xylyl-21-crown-6 macrocyclic polyether 2-carboxylic acids as biological mimics of the ionophore antibiotics” (1990)
≈ marks a conversion by molar mass, not a printed value.

What was measured:
[1] = Antibacterial activity Streptococcus zooepidemicus 02H001; type: functional, Streptococcus equi subsp. zooepidemicus; details: Streptococcus equi
How it was run: (§1)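 Agar dilution MIC on BHI agar: overnight BHI broth cultures (37 °C) diluted 100-fold, ~10000–20000 cells spotted by multiple inoculator; twelve 2-fold dilutions starting at 200 μg/mL; plates read after 18 h at 37 °C, single colonies disregarded. Compounds tested as macrocyclic carboxylate salts.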

Clostridium perfringens = assay: Antibacterial activity was determined against Clostridium perfringens 10A002; type: functional
How it was run: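 Agar dilution MIC on BHI agar, twelve 2-fold dilutions of drug starting at 200 μg/mL. Overnight BHI broth cultures (37 °C) diluted 100-fold; about 10000–20000 cells spotted per point by multiple inoculator. Plates read after 18 h at 37 °C, single colonies disregarded. Incubated anaerobically under 80% N₂, 10% CO₂, 10% H₂ in an anaerobic chamber.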

Staphylococcus aureus = assay: Antibacterial activity against Staphylococcus aureus 01A005; type: functional; how it was run: as §1
Bos taurus [2] = organism: Bos taurus; assay: In vitro rumen propionic acid test procedure, 50 ug/mL; type: functional
How it was run: (§2)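 Filtered rumen fluid (10 mL) with 400 mg substrate (68% corn starch, 17% cellulose, 15% extracted soybean meal) and pH 6.8 buffer, compound at 50 or 20 μg/mL; N2-gassed, shaken at 39 °C ~6 h, triplicate. Stopped with metaphosphoric acid, then GLC peak heights of acetic/propionic/butyric acids; response expressed relative to monensin at 10 μg/mL versus untreated controls.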

Bos taurus [3] = organism: Bos taurus; assay: In vitro rumen propionic acid test procedure, 20 ug/mL; type: functional; how it was run: as §2
[4] = Antibacterial activity against Streptococcus equi 02I001; type: functional; how it was run: as §1

Row | SMILES | MIC [1] [µg/mL] | MIC (Clostridium perfringens) [µg/mL] | MIC (Staphylococcus aureus) [µg/mL] | Stimulation (Bos taurus [2]) [%] | Stimulation (Bos taurus [3]) [%] | MIC [4] [µg/mL]
1 | CC(C)(C)CC(C)(C)c1cc(CCc2ccccc2)c2c(c1)OCCOCCOCc1cc(C(C)(C)C)cc(c1C(=O)O)COCCOCCO2 | 1.56 (≈ 2.21 µM) | 1.56 (≈ 2.21 µM) | 6.25 (≈ 8.87 µM) | 1.09 | 0.32 | 1.56 (≈ 2.21 µM)
2 | Cc1cc(C(C)(C)CC(C)(C)C)cc2c1OCCOCCOCc1cc(C(C)(C)C)cc(c1C(=O)O)COCCOCCO2 | 6.25 (≈ 10.2 µM) | 3.12 (≈ 5.07 µM) | 6.25 (≈ 10.2 µM) | 1.02 | 0.5 | 3.12 (≈ 5.07 µM)
3 | Cc1cc(C(C)(C)CC(C)(C)C)cc2c1OCCOCCOCc1cccc(c1C(=O)O)COCCOCCO2 | 50 (≈ 89.5 µM) |  | 25 (≈ 44.7 µM) | 0.87 | 0.33 | 12.5 (≈ 22.4 µM)
4 | CC(C)(C)CC(C)(C)c1ccc2c(c1)OCCOCCOCc1cc(C(C)(C)C)cc(c1C(=O)O)COCCOCCO2 | 6.25 (≈ 10.4 µM) | 6.25 (≈ 10.4 µM) | 12.5 (≈ 20.8 µM) | 0.97 | 0.64 | 6.25 (≈ 10.4 µM)
5 | CC(C)(C)c1ccc(OCC2COc3ccccc3OCCOCCOCCOCc3cc(C(C)(C)C)cc(c3C(=O)O)CO2)cc1 (configuration not stated) | 3.12 (≈ 4.79 µM) | 1.56 (≈ 2.4 µM) | 1.56 (≈ 2.4 µM) | 1.06 | 0.6 | 1.56 (≈ 2.4 µM)
6 | COc1cc2c(C(=O)O)c(c1)COCCOCCOc1c(C)cc(C(C)(C)CC(C)(C)C)cc1OCCOCCOC2 | 25 (≈ 42.5 µM) |  | 50 (≈ 84.9 µM) | 0.42 | 0.04 | 25 (≈ 42.5 µM)
7 | Cc1cc(C(C)(C)CC(C)(C)C)cc2c1OCCOCCOCCOCc1cc(C(C)(C)C)cc(c1C(=O)O)COCCOCCOCCO2 | 6.25 (≈ 8.89 µM) | 12.5 (≈ 17.8 µM) | 12.5 (≈ 17.8 µM) | 0.41 | 0.11 | 3.12 (≈ 4.44 µM)
8 | O=C(O)c1c2cccc1COCCOCCOc1ccccc1OCCOCCOC2 | > 200 | > 200 | > 200 | 0.2 |  | > 200
9 | CC(C)(C)CC(C)(C)c1ccc2c(c1)OCCOCCOCCOCc1cc(C(C)(C)C)cc(c1C(=O)O)COCCOCCOCCO2 | 25 (≈ 36.3 µM) | 25 (≈ 36.3 µM) | 50 (≈ 72.6 µM) | 0.52 | 0.4 | 12.5 (≈ 18.1 µM)
10 | CC(C)c1cc(C(C)(C)CC(C)(C)C)cc2c1OCCOCCOCc1cc(C(C)(C)C)cc(c1C(=O)O)COCCOCCO2 | 0.78 (≈ 1.21 µM) | < 0.39 | 0.78 (≈ 1.21 µM) | 0.7 | 0.43 | 0.78 (≈ 1.21 µM)
11 | COCc1cc(C(C)(C)CC(C)(C)C)cc2c1OCCOCCOCc1cc(C(C)(C)C)cc(c1C(=O)O)COCCOCCO2 | 25 (≈ 38.8 µM) | 25 (≈ 38.8 µM) | 12.5 (≈ 19.4 µM) | 0.64 | 0.2 | 12.5 (≈ 19.4 µM)
12 | CC(C)(C)c1cc2c(C(=O)O)c(c1)COC(COc1ccccc1)COc1ccccc1OCCOCCOCCOC2 (configuration not stated) | 50 (≈ 84.1 µM) | 25 (≈ 42 µM) | 25 (≈ 42 µM) |  | 0 | 25 (≈ 42 µM)
13 | CC(C)(C)CC(C)(C)c1cc(Cc2ccccc2)c2c(c1)OCCOCCOCc1cc(C(C)(C)C)cc(c1C(=O)O)COCCOCCO2 | 3.12 (≈ 4.52 µM) | 1.56 (≈ 2.26 µM) | 3.12 (≈ 4.52 µM) | 0.76 | 0.44 | 3.12 (≈ 4.52 µM)
14 | Cc1cc(C(C)(C)CC(C)(C)C)cc2c1OCCOCCOCc1cc(Br)cc(c1C(=O)O)COCCOCCO2 | 12.5 (≈ 19.6 µM) |  | 12.5 (≈ 19.6 µM) | 0.53 | 0.06 | 6.25 (≈ 9.8 µM)
15 | CC(C)(C)CC(C)(C)c1ccc2c(c1)OCCOCCOCc1cccc(c1C(=O)O)COCCOCCO2 | 25 (≈ 45.9 µM) | 25 (≈ 45.9 µM) | 25 (≈ 45.9 µM) | 1.02 | 0.4 | 25 (≈ 45.9 µM)
16 | CCCCCCCCCCCc1ccc2c(c1)OCCOCCOCc1cccc(c1C(=O)O)COCCOCCO2 | 1.56 (≈ 2.66 µM) | 3.12 (≈ 5.32 µM) | 1.56 (≈ 2.66 µM) | 0.82 | 0.46 | 1.56 (≈ 2.66 µM)
17 | O=C(O)c1c2cccc1COCCOCCOCCOCCOCCOC2 | > 200 | > 200 | > 200 | 0 | 0 | > 200
